Results: ChEMBL document CHEMBL3627671, “Novel derivatives of nitro-substituted salicylic acids: Synthesis, antimicrobial activity and cytotoxicity” (Bioorg Med Chem, 2015)
Values after ≈ are worked out from the molar mass of the structure shown.

What was measured:
Trichosporon asahii [1] = assay: Antifungal activity against Trichosporon asahii 1188 after 48 hrs by microdilution broth method; type: functional; settings: Trichosporon asahii, 1188, 48 h
In short: (§1)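 CLSI M27-A3 broth microdilution in RPMI 1640 with glutamine, buffered to pH 7.0 with MOPS; DMSO diluent. Yeast inoculum 5 × 10^3 ± 0.2 CFU/mL. Moulds grown on Sabouraud agar 3–10 days before spore harvest, final inoculum 0.5-5 × 10^4 CFU/mL, checked in a Bürker chamber. Incubated dark, humid, 35 °C, read at 24 and 48 h visually and at 540 nm. MIC taken as ≥80% (yeasts) or ≥50% (filamentous) growth reduction versus control.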

Klebsiella pneumoniae [2] = assay: Antibacterial activity against Klebsiella pneumoniae D 11750/08 after 48 hrs by microdilution broth method; type: functional; settings: D 11750/08, 48 h
In short: (§2)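 Mueller-Hinton broth microdilution (modified M07-A07), pH 7.4 (±0.2). Compounds dissolved in DMSO, tested at final 500 to 0.49 µmol/L. Inoculum in sterile water matched to 0.5 McFarland. Incubated in the dark, humid atmosphere, 35 °C, read at 24 and 48 h visually and at 540 nm. MIC taken as ≥95% growth reduction (IC95) versus control.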

Candida albicans [3] = assay: Antifungal activity against Candida albicans ATCC 44859 after 24 hrs by microdilution broth method; type: functional; settings: ATCC 44859, 24 h; in short: as §1
[4] = test system: Trichophyton mentagrophytes; assay: Antifungal activity against Trichophyton mentagrophytes 445 after 24 hrs by microdilution broth method; type: functional; settings: Trichophyton mentagrophytes, 445, 24 h
Mycobacterium kansasii [5] = assay: Antimycobacterial activity against Mycobacterium kansasii 235/80 after 21 days; type: functional; settings: 235/80, 504 h
In short: (§3)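 Šula's semisynthetic medium micromethod at 37 °C, read after 7, 14 and 21 days. The 1.0 McFarland suspension was diluted 10^-4. MIC determined. 6509/96 is a clinical isolate.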

Mycobacterium avium [6] = assay: Antimycobacterial activity against Mycobacterium avium 330/80 after 14 days; type: functional; settings: 330/80, 336 h
Candida albicans [7] = assay: Antifungal activity against Candida albicans ATCC 44859 after 48 hrs by microdilution broth method; type: functional; settings: ATCC 44859, 48 h; in short: as §1
[8] = test system: Trichophyton mentagrophytes; assay: Antifungal activity against Trichophyton mentagrophytes 445 after 48 hrs by microdilution broth method; type: functional; settings: Trichophyton mentagrophytes, 445, 48 h
[9] = test system: Mycobacterium tuberculosis; assay: Antimycobacterial activity against Mycobacterium tuberculosis H37Rv 331/88 after 21 days; type: functional; settings: H37Rv 331/88, 504 h
HepG2 = assay: Cytotoxicity against human HepG2 cells after 24 hrs […]; type: cell-based; settings: HepG2, 24 h
Staphylococcus aureus [10] = assay: Antibacterial activity against Staphylococcus aureus CCM 4516/08 after 24 hrs by microdilution broth method; type: functional; settings: CCM 4516/08, 24 h
Escherichia coli [11] = assay: Antibacterial activity against Escherichia coli CCM4517 after 48 hrs by microdilution broth method; type: functional; settings: CCM4517, 48 h; in short: as §2
Klebsiella pneumoniae [12] = assay: Antibacterial activity against Klebsiella pneumoniae D 11750/08 after 24 hrs by microdilution broth method; type: functional; settings: D 11750/08, 24 h; in short: as §2
Nakaseomyces glabratus [13] = assay: Antifungal activity against Candida glabrata 20/I after 48 hrs by microdilution broth method; type: functional; in short: as §1
Mycobacterium kansasii [14] = assay: Antimycobacterial activity against Mycobacterium kansasii 6509/96 after 21 days; type: functional; settings: 6509/96, 504 h; in short: as §3
Pichia kudriavzevii [15] = assay: Antifungal activity against Candida krusei E28 after 24 hrs by microdilution broth method; type: functional; settings: E28, 24 h; in short: as §1
Mycobacterium kansasii [16] = assay: Antimycobacterial activity against Mycobacterium kansasii 235/80 after 7 days; type: functional; settings: 235/80, 168 h; in short: as §3
Mycobacterium kansasii [17] = assay: Antimycobacterial activity against Mycobacterium kansasii 6509/96 after 14 days; type: functional; settings: 6509/96, 336 h; in short: as §3
Pseudomonas aeruginosa [18] = assay: Antibacterial activity against Pseudomonas aeruginosa CCM 1961 after 48 hrs by microdilution broth method; type: functional; settings: CCM 1961, 48 h; in short: as §2
Enterococcus sp. [19] = assay: Antibacterial activity against Enterococcus sp. J 14365/08 after 48 hrs by microdilution broth method; type: functional; settings: J 14365/08, 48 h; in short: as §2
[20] = Selectivity index, ratio of CI50 for human HepG2 cells to MIC100 for Mycobacterium tuberculosis H37Rv 331/88
Staphylococcus aureus [21] = assay: Antibacterial activity against methicillin-resistant Staphylococcus aureus H 5996/08 after 48 hrs by microdilution broth method; type: functional; settings: H 5996/08, 48 h
Klebsiella pneumoniae [22] = assay: Antibacterial activity against ESBL-positive Klebsiella pneumoniae J 14368/08 after 48 hrs by microdilution broth method; type: functional; settings: J 14368/08, 48 h; in short: as §2
Pseudomonas aeruginosa [23] = assay: Antibacterial activity against Pseudomonas aeruginosa CCM 1961 after 24 hrs by microdilution broth method; type: functional; settings: CCM 1961, 24 h; in short: as §2
Staphylococcus aureus [24] = assay: Antibacterial activity against Staphylococcus aureus CCM 4516/08 after 48 hrs by microdilution broth method; type: functional; settings: CCM 4516/08, 48 h
[25] = test system: Mycobacterium tuberculosis; assay: Antimycobacterial activity against Mycobacterium tuberculosis H37Rv 331/88 after 14 days; type: functional; settings: H37Rv 331/88, 336 h
Aspergillus fumigatus [26] = assay: Antifungal activity against Aspergillus fumigatus 231 after 48 hrs by microdilution broth method; type: functional; settings: Aspergillus fumigatus, 231, 48 h; in short: as §1
Aspergillus fumigatus [27] = assay: Antifungal activity against Aspergillus fumigatus 231 after 24 hrs by microdilution broth method; type: functional; settings: Aspergillus fumigatus, 231, 24 h; in short: as §1
Klebsiella pneumoniae [28] = assay: Antibacterial activity against ESBL-positive Klebsiella pneumoniae J 14368/08 after 24 hrs by microdilution broth method; type: functional; settings: J 14368/08, 24 h; in short: as §2
[29] = test system: Staphylococcus epidermidis; assay: Antibacterial activity against Staphylococcus epidermidis H 6966/08 after 48 hrs by microdilution broth method; type: functional; settings: H 6966/08, 48 h; in short: as §2
Nakaseomyces glabratus [30] = assay: Antifungal activity against Candida glabrata 20/I after 24 hrs by microdilution broth method; type: functional; in short: as §1
Mycobacterium kansasii [31] = assay: Antimycobacterial activity against Mycobacterium kansasii 235/80 after 14 days; type: functional; settings: 235/80, 336 h; in short: as §3
Mycobacterium avium [32] = assay: Antimycobacterial activity against Mycobacterium avium 330/80 after 21 days; type: functional; settings: 330/80, 504 h
Pichia kudriavzevii [33] = assay: Antifungal activity against Candida krusei E28 after 48 hrs by microdilution broth method; type: functional; settings: E28, 48 h; in short: as §1
[34] = test system: Staphylococcus epidermidis; assay: Antibacterial activity against Staphylococcus epidermidis H 6966/08 after 24 hrs by microdilution broth method; type: functional; settings: H 6966/08, 24 h; in short: as §2
Candida tropicalis [35] = assay: Antifungal activity against Candida tropicalis 156 after 24 hrs by microdilution broth method; type: functional; settings: Candida tropicalis, 156, 24 h; in short: as §1
Lichtheimia corymbifera [36] = assay: Antifungal activity against Absidia corymbifera 272 after 24 hrs by microdilution broth method; type: functional; settings: Lichtheimia corymbifera, 272, 24 h; in short: as §1
Candida tropicalis [37] = assay: Antifungal activity against Candida tropicalis 156 after 48 hrs by microdilution broth method; type: functional; settings: Candida tropicalis, 156, 48 h; in short: as §1
Enterococcus sp. [38] = assay: Antibacterial activity against Enterococcus sp. J 14365/08 after 24 hrs by microdilution broth method; type: functional; settings: J 14365/08, 24 h; in short: as §2
Staphylococcus aureus [39] = assay: Antibacterial activity against methicillin-resistant Staphylococcus aureus H 5996/08 after 24 hrs by microdilution broth method; type: functional; settings: H 5996/08, 24 h
Mycobacterium kansasii [40] = assay: Antimycobacterial activity against Mycobacterium kansasii 6509/96 after 7 days; type: functional; settings: 6509/96, 168 h; in short: as §3
Lichtheimia corymbifera [41] = assay: Antifungal activity against Absidia corymbifera 272 after 48 hrs by microdilution broth method; type: functional; settings: Lichtheimia corymbifera, 272, 48 h; in short: as §1
Trichosporon asahii [42] = assay: Antifungal activity against Trichosporon asahii 1188 after 24 hrs by microdilution broth method; type: functional; settings: Trichosporon asahii, 1188, 24 h; in short: as §1
Escherichia coli [43] = assay: Antibacterial activity against Escherichia coli CCM4517 after 24 hrs by microdilution broth method; type: functional; settings: CCM4517, 24 h; in short: as §2

Compound: O=C(Nc1ccc(Cl)c(Cl)c1)c1ccc([N+](=O)[O-])cc1O
- MIC (Trichosporon asahii [1]): 15.6 µM (≈ 5.11 µg/mL)
- MIC (Klebsiella pneumoniae [2]): > 500 µM
- MIC (Candida albicans [3]): 62.5 µM (≈ 20.4 µg/mL)
- MIC [4]: 125 µM (≈ 40.9 µg/mL)
- MIC (Mycobacterium kansasii [5]): 8 µM (≈ 2.62 µg/mL)
- MIC (Mycobacterium avium [6]): 32 µM (≈ 10.5 µg/mL)
- MIC (Candida albicans [7]): 62.5 µM (≈ 20.4 µg/mL)
- MIC [8]: 125 µM (≈ 40.9 µg/mL)
- MIC [9]: 8 µM (≈ 2.62 µg/mL)
- IC50 (HepG2): 1.4 µM
- MIC (Staphylococcus aureus [10]): 3.9 µM (≈ 1.28 µg/mL)
- MIC (Escherichia coli [11]): > 500 µM
- MIC (Klebsiella pneumoniae [12]): > 500 µM
- MIC (Nakaseomyces glabratus [13]): 62.5 µM (≈ 20.4 µg/mL)
- MIC (Mycobacterium kansasii [14]): 16 µM (≈ 5.23 µg/mL)
- MIC (Pichia kudriavzevii [15]): 7.81 µM (≈ 2.55 µg/mL)
- MIC (Mycobacterium kansasii [16]): 4 µM (≈ 1.31 µg/mL)
- MIC (Mycobacterium kansasii [17]): 16 µM (≈ 5.23 µg/mL)
- MIC (Pseudomonas aeruginosa [18]): > 500 µM
- MIC (Enterococcus sp. [19]): 500 µM (≈ 164 µg/mL)
- Selectivity Index [20]: 0.175
- MIC (Staphylococcus aureus [21]): 1.95 µM (≈ 0.638 µg/mL)
- MIC (Klebsiella pneumoniae [22]): > 500 µM
- MIC (Pseudomonas aeruginosa [23]): > 500 µM
- MIC (Staphylococcus aureus [24]): 3.9 µM (≈ 1.28 µg/mL)
- MIC [25]: 4 µM (≈ 1.31 µg/mL)
- MIC (Aspergillus fumigatus [26]): 31.2 µM (≈ 10.2 µg/mL)
- MIC (Aspergillus fumigatus [27]): 31.2 µM (≈ 10.2 µg/mL)
- MIC (Klebsiella pneumoniae [28]): > 500 µM
- MIC [29]: 1.95 µM (≈ 0.638 µg/mL)
- MIC (Nakaseomyces glabratus [30]): 31.2 µM (≈ 10.2 µg/mL)
- MIC (Mycobacterium kansasii [31]): 8 µM (≈ 2.62 µg/mL)
- MIC (Mycobacterium avium [32]): 62.5 µM (≈ 20.4 µg/mL)
- MIC (Pichia kudriavzevii [33]): 15.6 µM (≈ 5.11 µg/mL)
- MIC [34]: 1.95 µM (≈ 0.638 µg/mL)
- MIC (Candida tropicalis [35]): 125 µM (≈ 40.9 µg/mL)
- MIC (Lichtheimia corymbifera [36]): 31.2 µM (≈ 10.2 µg/mL)
- MIC (Candida tropicalis [37]): > 250 µM
- MIC (Enterococcus sp. [38]): 125 µM (≈ 40.9 µg/mL)
- MIC (Staphylococcus aureus [39]): 1.95 µM (≈ 0.638 µg/mL)
- MIC (Mycobacterium kansasii [40]): 8 µM (≈ 2.62 µg/mL)
- MIC (Lichtheimia corymbifera [41]): 31.2 µM (≈ 10.2 µg/mL)
- MIC (Trichosporon asahii [42]): 7.81 µM (≈ 2.55 µg/mL)
- MIC (Escherichia coli [43]): > 500 µM
